Calls of active or inactive are those of the source. The calls are words filed in the database; no cut-off is given here.
Tests used:
[1] = Selectivity ratio of IC50 for cytotoxicity against human L02 cells to IC50 for antiproliferative activity against human HepG2 cells; assay type: toxicity, cell-based; settings: read-out: Ratio IC50
K562 [2] = assay: Induction of cell cycle arrest in human K562 cells assessed as accumulation at S phase at 0.5 uM after 48 hrs by propidium iodide staining based flow cytometric analysis (reference value: 44.73 to 45.96%); assay type: functional
K562 [3] = assay: Induction of cell cycle arrest in human K562 cells assessed as accumulation at G1 phase at 1 uM after 48 hrs by propidium iodide staining based flow cytometric analysis (reference value: 43.24 to 43.37%); assay type: functional
K562 [4] = assay: Induction of cell cycle arrest in human K562 cells assessed as accumulation at G2 phase at 1 uM after 48 hrs by propidium iodide staining based flow cytometric analysis (reference value: 10.96 to 12.03%); assay type: functional
K562 [5] = assay: Induction of cell cycle arrest in human K562 cells assessed as accumulation at G1 phase at 2 uM after 48 hrs by propidium iodide staining based flow cytometric analysis (reference value: 43.24 to 43.37%); assay type: functional
K562 [6] = assay: Induction of cell cycle arrest in human K562 cells assessed as accumulation at S phase at 2 uM after 48 hrs by propidium iodide staining based flow cytometric analysis (reference value: 44.73 to 45.96%); assay type: functional
K562 [7] = assay: Induction of cell cycle arrest in human K562 cells assessed as accumulation at G2 phase at 2 uM after 48 hrs by propidium iodide staining based flow cytometric analysis (reference value: 10.96 to 12.03%); assay type: functional
HepG2 [8] = assay: Induction of cell cycle arrest in human HepG2 cells assessed as accumulation at G2 phase at 0.5 uM after 48 hrs by propidium iodide staining based flow cytometric analysis (reference value: 16.48 to 16.97%); assay type: functional
Outline: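 HepG2 cells were treated with 0, 0.50, 1.0 or 2.0 test agent for 48 h. Cells were washed in cold PBS and fixed in 70% ethanol at −20 °C overnight. DNA-content distribution was measured by flow cytometry. Mean ± SD, three independent experiments.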

HepG2 [9] = assay: Induction of cell cycle arrest in human HepG2 cells assessed as accumulation at G2 phase at 2 uM after 48 hrs by propidium iodide staining based flow cytometric analysis (reference value: 16.48 to 16.97%); assay type: functional
K562 [10] = assay: Induction of apoptosis in human K562 cells assessed as chromatin shrinking after 24 to 48 hrs by Hoechst 33258 staining based fluorescence microscopic method; assay type: functional, cell-based; settings: dose 1-4 µM, time 24-48 hrs
Outline: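 K562 cells were exposed to 1.0, 2.0 or 4.0 test agent, with DMSO as vehicle control, for 24 h and 48 h. They were harvested, washed twice in PBS and stained with Hoechst 33258 (0.5 mg/mL in PBS) for 30 min in darkness. Slides were viewed by fluorescence microscopy with a DAPI filter. Three random fields of about 200 nuclei per sample were scored as % apoptotic nuclei. Three independent experiments.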

K562 [11] = assay: Induction of apoptosis in human K562 cells assessed as early apoptotic cells at 0.5 uM after 48 hrs by annexin V FITC and propidium iodide staining based flow cytometric analysis (reference value: 2.13%); assay type: functional
K562 [12] = assay: Induction of apoptosis in human K562 cells assessed as late apoptotic cells at 0.5 uM after 48 hrs by annexin V FITC and propidium iodide staining based flow cytometric analysis (reference value: 0.42%); assay type: functional
K562 [13] = assay: Induction of apoptosis in human K562 cells assessed as necrotic cells at 0.5 uM after 48 hrs by annexin V FITC and propidium iodide staining based flow cytometric analysis (reference value: 0.69%); assay type: functional
K562 [14] = assay: Induction of apoptosis in human K562 cells assessed as necrotic cells at 1 uM after 48 hrs by annexin V FITC and propidium iodide staining based flow cytometric analysis (reference value: 0.69%); assay type: functional
HepG2 [15] = assay: Induction of apoptosis in human HepG2 cells assessed as viable cells at 0.5 uM after 48 hrs by annexin V FITC and propidium iodide staining based flow cytometric analysis (reference value: 93.5%); assay type: functional; settings: read-out: Activity
HepG2 [16] = assay: Induction of apoptosis in human HepG2 cells assessed as early apoptotic cells at 0.5 uM after 48 hrs by annexin V FITC and propidium iodide staining based flow cytometric analysis (reference value: 2.89%); assay type: functional
HepG2 [17] = assay: Induction of apoptosis in human HepG2 cells assessed as late apoptotic cells at 1 uM after 48 hrs by annexin V FITC and propidium iodide staining based flow cytometric analysis (reference value: 3.17%); assay type: functional
HepG2 [18] = assay: Induction of apoptosis in human HepG2 cells assessed as necrotic cells at 1 uM after 48 hrs by annexin V FITC and propidium iodide staining based flow cytometric analysis (reference value: 0.89%); assay type: functional
HepG2 [19] = assay: Induction of apoptosis in human HepG2 cells assessed as late apoptotic cells at 2 uM after 48 hrs by annexin V FITC and propidium iodide staining based flow cytometric analysis (reference value: 3.17%); assay type: functional
HepG2 [20] = assay: Induction of apoptosis in human HepG2 cells assessed as necrotic cells at 2 uM after 48 hrs by annexin V FITC and propidium iodide staining based flow cytometric analysis (reference value: 0.89%); assay type: functional
HepG2 [21] = assay: Induction of mitochondrial membrane potential loss in human HepG2 cells after 48 hrs by JC1 staining based flow cytometric analysis; assay type: functional, cell-based; settings: dose 0.5-2 µM
Outline: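 K562 and HepG2 cells in 6-well plates were exposed for 48 h at 0, 0.50, 1.0 and 2.0 µM, with DMSO vehicle control. After trypsinization, cells were stained with JC-1 (0.5 mg/mL) at 37 °C in darkness for 30 min, then washed with PBS. Membrane potential was read by flow cytometry. Mean ± SD, three independent experiments.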

K562 [22] = assay: Induction of apoptosis in human K562 cells assessed as down regulation of procaspase-3 at 1 uM after 24 hrs by chemiluminescence based apoptosis array method; assay type: functional, cell-based
Outline: (§1)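 K562 cells were treated with 1 test agent for 24 h. Diluted total-cell lysates were applied to a human apoptosis antibody array covering 35 apoptosis-related proteins for 24 h. Unbound protein was washed off, and arrays were probed with a biotinylated detection antibody for 1 h. Relative expression was read from chemiluminescent signal by digital imaging.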

K562 [23] = assay: Induction of apoptosis in human K562 cells assessed as increase in cleaved caspase-3 at 1 uM after 24 hrs by chemiluminescence based apoptosis array method; assay type: functional, cell-based; outline: as §1
K562 [24] = assay: Induction of apoptosis in human K562 cells assessed as decrease in survivin protein expression at 1 uM after 24 hrs by chemiluminescence based apoptosis array method; assay type: functional, cell-based; outline: as §1
K562 [25] = assay: Induction of apoptosis in human K562 cells assessed as decrease in XIAP protein expression at 1 uM after 24 hrs by chemiluminescence based apoptosis array method; assay type: functional, cell-based; outline: as §1
K562 [26] = assay: Induction of apoptosis in human K562 cells assessed as increase in DR4 protein expression at 1 uM after 24 hrs by chemiluminescence based apoptosis array method; assay type: functional, cell-based; outline: as §1
K562 [27] = assay: Antiproliferative activity against human K562 cells assessed as reduction in cell viability after 72 hrs by MTT assay; settings: K562, 72 h
K562 [28] = assay: Induction of apoptosis in human K562 cells after 48 hrs by annexin V FITC and propidium iodide staining based flow cytometric analysis; settings: dose 0.5-2 µM

C=C1C(=O)[C@]23[C@H](OC(=O)CCC(=O)OCCCCCCOc4ccc(-c5cc(=S)ss5)cc4)[C@H]1CC[C@H]2[C@@]12CO[C@@]3(O)[C@@H](O)[C@@H]1C(C)(C)CC[C@@H]2OC(C)=O
selectivity ratio [1]: 20 | Activity (K562 [2]): 50.32% | Activity (K562 [3]): 34.14% | Activity (K562 [4]): 10.32% | Activity (K562 [5]): 29.97% | Activity (K562 [6]): 62.64% | Activity (K562 [7]): 7.39% | Activity (HepG2 [8]): 13.24% | Activity (HepG2 [9]): 6.6% | Activity (K562 [10]): Dose-dependent effect | Activity (K562 [11]): 7.1% | Activity (K562 [12]): 4.77% | Activity (K562 [13]): 1.1% | Activity (K562 [14]): 1.16% | viability at 0.5 µM (HepG2 [15]): 76.7% | Activity (HepG2 [16]): 10.52% | Activity (HepG2 [17]): 12.72% | Activity (HepG2 [18]): 1.26% | Activity (HepG2 [19]): 37.6% | Activity (HepG2 [20]): 4.42% | Activity (HepG2 [21]): Dose-dependent effect | Activity (K562 [22]): Active | Activity (K562 [23]): Active | Activity (K562 [24]): Active | Activity (K562 [25]): Active | Activity (K562 [26]): Active | IC50 (K562 [27]): 950 nM | Activity (K562 [28]): Dose-dependent effect

Reference: ChEMBL document CHEMBL4706489, “Hydrogen sulfide releasing oridonin derivatives induce apoptosis through extrinsic and intrinsic pathways” (Eur J Med Chem, 2020)
